Laboratory results reported in ChEMBL document CHEMBL5137029, “Chemically Tuning Resveratrol for the Effective Killing of Gram-Positive Pathogens” (J Nat Prod, 2022).
Values after ≈ are worked out from the molar mass of the structure shown. Active and inactive are the calls of the source. The rule behind the calls is not given here.

Key:
Enterococcus faecalis [1] = assay: Bactericidal activity against Enterococcus faecalis V583 at 32 uM measured upto 24 hrs by CLSI based broth microdilution method; format: functional, organism-based
Summary of the method: (§1)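 Each well then used as a 10% inoculum into fresh cMHB and incubated at 37 °C for 24 h. No regrowth in the MIC range was scored bactericidal, regrowth bacteriostatic. Triplicate.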

Staphylococcus aureus [2] = assay: Bactericidal activity against Staphylococcus aureus LMG 8224 at […] measured upto 24 hrs by CLSI based broth microdilution method; format: functional, organism-based; conditions: dose 128.0 µM
Bacillus cereus [3] = assay: Antibacterial activity against Bacillus cereus ATCC 10987 assessed as decrease in membrane integrity at 2x MIC incubated for 18 hrs by propidium iodide staining assay; format: functional, organism-based
Summary of the method: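 B. cereus grown 18 h in LB at 37 °C, washed in 5 mM HEPES pH 7.4 + 5 mM glucose, OD600 0.5, loaded with 10 μg/mL propidium iodide for 10 min. […] Gramicidin S positive control; triplicate.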

Bacillus cereus [4] = assay: Bactericidal activity against Bacillus cereus ATCC 10987 at 64 uM measured upto 24 hrs by CLSI based broth microdilution method; format: functional, organism-based; summary of the method: as §1
Bacillus cereus [5] = assay: Inhibition of electron transport chain in Bacillus cereus ATCC 10987 by measuring reduction of resazurin upto 120 min by resazurin dye based assay; conditions: DDE = dose-dependent effect
Summary of the method: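 B. cereus grown in LB to OD600 1, washed and resuspended in cMHB at OD600 0.2 with 100 μg/mL resazurin. Compounds added at the indicated concentrations; resorufin fluorescence (ex/em 550/590 nm) read every 5 min for 125 min. CCCP at 400, 200, 100 μM positive control; untreated cells and medium with resazurin negative controls; triplicate.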

Bacillus cereus [6] = assay: Antibacterial activity against Bacillus cereus ATCC 10987 assessed as membrane potential change at 0.5 to 2X MIC incubated for 20 mins by DiSC3(5) staining based assay; format: functional, organism-based
Summary of the method: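 B. cereus grown in LB to OD600 1, washed in glucose-HEPES pH 7.4, OD600 0.5, loaded with 2 μM DiSC3(5) for 20 min at 37 °C for baseline. […] Gramicidin S positive control; untreated cells and dye-only medium negative controls; triplicate.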

Staphylococcus aureus [7] = assay: Bactericidal activity against Staphylococcus aureus LMG 8224 measured upto 24 hrs by CLSI based broth microdilution method; format: functional; summary of the method: as §1
Bacillus cereus [8] = assay: Bactericidal activity against Bacillus cereus ATCC 10987 measured upto 24 hrs by CLSI based broth microdilution method; format: functional; summary of the method: as §1
Enterococcus faecalis [9] = assay: Bactericidal activity against Enterococcus faecalis V583 at 16 uM measured upto 24 hrs by CLSI based broth microdilution method; format: functional, organism-based; summary of the method: as §1
Enterococcus faecalis [10] = assay: Bactericidal activity against Enterococcus faecalis V583 measured upto 24 hrs by CLSI based broth microdilution method; format: functional; summary of the method: as §1
Staphylococcus aureus [11] = assay: Bactericidal activity against Staphylococcus aureus LMG 8224 at 16 uM measured upto 24 hrs by CLSI based broth microdilution method; format: functional, organism-based; summary of the method: as §1
Bacillus cereus [12] = assay: Bactericidal activity against Bacillus cereus ATCC 10987 at 16 uM measured upto 24 hrs by CLSI based broth microdilution method; format: functional, organism-based; summary of the method: as §1
Bacillus cereus [13] = assay: Antibacterial activity against Bacillus cereus ATCC 10987 assessed as reduction in intracellular ATP levels measured upto 120 min by BacTiter-Glo luminescent cell viability assay; format: functional, organism-based
Summary of the method: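 B. cereus grown in LB to OD600 1, washed in G-HEPES, resuspended in cMHB at OD600 0.25, treated with 32 μM compound at 37 °C. At 30, 60, 120 min samples mixed with BacTiter-Glo, 5 min room temperature, luminescence read. ATP normalized to OD600, as % of untreated control. CCCP 100 μM positive control; triplicate.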

Clostridium perfringens = assay: Antibacterial activity against Clostridium perfringens CECT376 incubated for 24 hrs by CLSI based broth microdilution method; format: functional
[14] = Antibacterial activity against Clostridium-ihumii AP5 incubated for 24 hrs by CLSI based broth microdilution method; format: functional
Clostridium beijerinckii = assay: Antibacterial activity against Clostridium beijerinckii B504 incubated for 24 hrs by CLSI based broth microdilution method; format: functional
Staphylococcus aureus [15] = assay: Antibacterial activity against Staphylococcus aureus LMG 15975 incubated for 20 hrs by CLSI based broth microdilution method; format: functional
Enterococcus faecalis [16] = assay: Antibacterial activity against Enterococcus faecalis LMG 08222 incubated for 20 hrs by CLSI based broth microdilution method; format: functional
Bacillus cereus [17] = assay: Antibacterial activity against Bacillus cereus ATCC 14579 incubated for 20 hrs by CLSI based broth microdilution method; format: functional
Clostridium tetani = assay: Antibacterial activity against Clostridium tetani CECT 4629 incubated for 24 hrs by CLSI based broth microdilution method; format: functional
Clostridium botulinum = assay: Antibacterial activity against Clostridium botulinum CECT551 incubated for 24 hrs by CLSI based broth microdilution method; format: functional
Staphylococcus aureus [18] = assay: Antibacterial activity against Staphylococcus aureus LMG 10147 incubated for 20 hrs by CLSI based broth microdilution method; format: functional
Bacillus cereus [19] = assay: Antibacterial activity against Bacillus cereus ATCC 10987 incubated for 20 hrs by CLSI based broth microdilution method; format: functional
Enterococcus faecalis [20] = assay: Antibacterial activity against Enterococcus faecalis V583 incubated for 20 hrs by CLSI based broth microdilution method; format: functional
Staphylococcus aureus [21] = assay: Antibacterial activity against Staphylococcus aureus LMG 8224 incubated for 20 hrs by CLSI based broth microdilution method; format: functional
Enterococcus faecalis [22] = assay: Antibacterial activity against Enterococcus faecalis LMG 16216 incubated for 20 hrs by CLSI based broth microdilution method; format: functional
Clostridioides difficile = assay: Antibacterial activity against Clostridium difficile CECT531 incubated for 24 hrs by CLSI based broth microdilution method; format: functional
[23] = Cytotoxicity against human MRC5 cells assessed as cellular metabolism incubated for 72 hrs by MTT assay; format: toxicity, cell-based
Summary of the method: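 MRC-5 cells in DMEM (1 g/L glucose) with 10% heat-inactivated FBS, 2 mM glutamine, penicillin/streptomycin, at 37 °C, 5% CO2. 5 × 10^3 cells/well seeded with increasing compound concentrations, 72 h. MTT added for 4 h, formazan dissolved in DMSO, A570 read. Sigmoidal fit for 50% growth reduction vs untreated; three independent experiments in triplicate.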

[24] = (§2) Hemolytic activity in human erythrocytes at […] incubated for 1 hrs; format: toxicity, cell-based, Erythrocyte; conditions: erythrocytes, read-out: Activity
Erythrocyte = assay: as §2; format: toxicity, cell-based; conditions: erythrocyte, 1 h, […]
[25] = Selectivity index, ratio of IC50 for cytotoxicity against human MRC5 cells to MIC for antibacterial activity against Enterococcus faecalis; format: toxicity, cell-based; conditions: read-out: Selectivity Index
Escherichia coli [26] = assay: Antimicrobial activity against Escherichia coli LMG […] incubated for 20 hrs by CLSI based broth microdilution method; format: functional
[27] = Selectivity index, ratio of IC50 for cytotoxicity against human MRC5 cells to MIC for antibacterial activity against Clostridium tetani; format: toxicity, cell-based; conditions: read-out: Selectivity Index
Escherichia coli [28] = assay: Antimicrobial activity against Escherichia coli LMG […] in presence of outer membrane disturbing peptide L-11 incubated for 20 hrs by CLSI based broth microdilution method; format: functional
[29] = Selectivity index, ratio of IC50 for cytotoxicity against human MRC5 cells to MIC for antibacterial activity against Staphylococcus aureus; format: toxicity, cell-based; conditions: read-out: Selectivity Index
[30] = Selectivity index, ratio of IC50 for cytotoxicity against human MRC5 cells to MIC for antibacterial activity against Bacillus cereus; format: toxicity, cell-based; conditions: read-out: Selectivity Index
Bacillus cereus [31] = assay: Bactericidal activity against Bacillus cereus ATCC 10987 at […] measured upto 24 hrs by CLSI based broth microdilution method; format: functional, organism-based; conditions: dose 128.0 µM
Enterococcus faecalis [32] = assay: Bactericidal activity against Enterococcus faecalis V583 at […] measured upto 24 hrs by CLSI based broth microdilution method; format: functional, organism-based; conditions: dose 128.0 µM
Bacillus cereus [33] = assay: Antibacterial activity against Bacillus cereus ATCC 10987 assessed as reduction in intracellular ATP levels at 100 uM measured upto 120 min by BacTiter-Glo luminescent cell viability assay; format: functional, organism-based
Summary of the method: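 B. cereus ATCC10987 was grown in LB at 37 °C to OD600 1, washed three times in G-HEPES, and resuspended in cMHB at OD600 0.25. Cells were exposed at 37 °C to compounds at 32 μM or to CCCP (100 μM, positive control). At 30, 60 and 120 min, BacTiter-Glo luminescence was read. ATP was normalised to OD600 and expressed as % of untreated cells. Run in triplicate.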

Molecule	Activity (Bacillus cereus [3])	inhibition (Bacillus cereus [5])	Activity (Bacillus cereus [6])	Activity (Bacillus cereus [12])	MIC (Clostridium perfringens) [µM]	MIC [14] [µM]	MIC (Clostridium beijerinckii) [µM]	MIC (Staphylococcus aureus [15]) [µM]	MIC (Enterococcus faecalis [16]) [µM]	MIC (Bacillus cereus [17]) [µM]	MIC (Clostridium tetani) [µM]	MIC (Clostridium botulinum) [µM]	MIC (Staphylococcus aureus [18]) [µM]	MIC (Bacillus cereus [19]) [µM]	MIC (Enterococcus faecalis [20]) [µM]	MIC (Staphylococcus aureus [21]) [µM]	MIC (Enterococcus faecalis [22]) [µM]	MIC (Clostridioides difficile) [µM]	IC50 at 72 h [23] [µM]	further results
CC(C)[Si](Oc1ccc(/C=C/c2cc(O)cc(O)c2)cc1)(C(C)C)C(C)C	Active	Dde	Active	–	–	–	–	–	–	–	–	–	–	–	–	–	–	–	–	Activity (Enterococcus faecalis [1]): Active; Activity (Staphylococcus aureus [2]): Active; Activity (Bacillus cereus [4]): Active
CC(C)[Si](Oc1cc(O)cc(/C=C/c2ccc(O)cc2)c1)(C(C)C)C(C)C	Active	–	Active	Active	–	–	–	–	–	–	–	–	–	–	–	–	–	–	–	MIC (Staphylococcus aureus [7]): 32 µM (≈ 12.3 µg/mL); MIC (Bacillus cereus [8]): 32 µM (≈ 12.3 µg/mL); Activity (Enterococcus faecalis [9]): Active; MIC (Enterococcus faecalis [10]): 32 µM (≈ 12.3 µg/mL); Activity (Staphylococcus aureus [11]): Active; Activity (Bacillus cereus [13]): Active
CCCCOc1cc(O)cc(/C=C/c2ccc(O)cc2)c1	–	–	–	–	64 (≈ 18.2 µg/mL)	64 (≈ 18.2 µg/mL)	26.6 (≈ 7.56 µg/mL)	32 (≈ 9.1 µg/mL)	128 (≈ 36.4 µg/mL)	32 (≈ 9.1 µg/mL)	16 (≈ 4.55 µg/mL)	32 (≈ 9.1 µg/mL)	64 (≈ 18.2 µg/mL)	32 (≈ 9.1 µg/mL)	128 (≈ 36.4 µg/mL)	64 (≈ 18.2 µg/mL)	128 (≈ 36.4 µg/mL)	64 (≈ 18.2 µg/mL)	–	–
CC(C)(C)[Si](C)(C)Oc1cc(O)cc(/C=C/c2ccc(O)cc2)c1	–	–	–	–	32 (≈ 11 µg/mL)	32 (≈ 11 µg/mL)	26.6 (≈ 9.11 µg/mL)	16 (≈ 5.48 µg/mL)	8 (≈ 2.74 µg/mL)	16 (≈ 5.48 µg/mL)	6.6 (≈ 2.26 µg/mL)	16 (≈ 5.48 µg/mL)	16 (≈ 5.48 µg/mL)	16 (≈ 5.48 µg/mL)	16 (≈ 5.48 µg/mL)	16 (≈ 5.48 µg/mL)	16 (≈ 5.48 µg/mL)	26.6 (≈ 9.11 µg/mL)	2.7	hemolysis at 1 h, […] [24]: 18.4%
CCCCOc1cc(/C=C/c2ccc(OS(=O)(=O)O)cc2)cc(OS(=O)(=O)O)c1	Active	Dde	Active	Active	–	–	–	–	–	–	–	–	–	–	–	–	–	–	–	Activity (Erythrocyte): Non-Toxic
CC(C)(C)[Si](C)(C)Oc1ccc(/C=C/c2cc(O)cc(O)c2)cc1	Active	Dde	Active	Active	13.3 (≈ 4.56 µg/mL)	16 (≈ 5.48 µg/mL)	10.6 (≈ 3.63 µg/mL)	8 (≈ 2.74 µg/mL)	6.6 (≈ 2.26 µg/mL)	4 (≈ 1.37 µg/mL)	5.3 (≈ 1.82 µg/mL)	13.3 (≈ 4.56 µg/mL)	8 (≈ 2.74 µg/mL)	8 (≈ 2.74 µg/mL)	8 (≈ 2.74 µg/mL)	8 (≈ 2.74 µg/mL)	8 (≈ 2.74 µg/mL)	21.3 (≈ 7.3 µg/mL)	15.5	MIC (Staphylococcus aureus [7]): 32 µM (≈ 11 µg/mL); MIC (Bacillus cereus [8]): 32 µM (≈ 11 µg/mL); selectivity ratio [25]: 2; MIC (Escherichia coli [26]): > 128 µM; Activity (Enterococcus faecalis [9]): Active; selectivity ratio [27]: 2; MIC (Escherichia coli [28]): 13.3 µM; hemolysis at 1 h, […] [24]: 12.7%; selectivity ratio [29]: 2; MIC (Enterococcus faecalis [10]): 32 µM (≈ 11 µg/mL); Activity (Staphylococcus aureus [11]): Active; selectivity ratio [30]: 2
Oc1ccc(/C=C/c2cc(O)cc(O)c2)cc1 [RESVERATROL]	–	–	Active	–	–	–	–	–	–	–	–	–	–	–	–	–	–	–	–	Activity (Bacillus cereus [31]): Active; Activity (Enterococcus faecalis [32]): Active; Activity (Erythrocyte): Non-Toxic; Activity (Staphylococcus aureus [2]): Active
CC[Si](CC)(CC)Oc1cc(O)cc(/C=C/c2ccc(O)cc2)c1	–	–	–	–	–	–	–	–	–	–	–	–	–	–	–	–	–	–	21.3	–
GENTAMICIN	–	–	–	–	> 32	–	–	–	–	–	–	–	–	4	> 32	1	–	> 32	–	–
N#CC(C#N)=NNc1cccc(Cl)c1	–	–	–	–	–	–	–	–	–	–	–	–	–	–	–	–	–	–	–	Activity (Bacillus cereus [33]): Active
